Key:
Settings in all cases: stereoisomer not certain
UniProt Q8VGC6 = target: T1, UniProt Q8VGC6
T1 sequence (whole entry): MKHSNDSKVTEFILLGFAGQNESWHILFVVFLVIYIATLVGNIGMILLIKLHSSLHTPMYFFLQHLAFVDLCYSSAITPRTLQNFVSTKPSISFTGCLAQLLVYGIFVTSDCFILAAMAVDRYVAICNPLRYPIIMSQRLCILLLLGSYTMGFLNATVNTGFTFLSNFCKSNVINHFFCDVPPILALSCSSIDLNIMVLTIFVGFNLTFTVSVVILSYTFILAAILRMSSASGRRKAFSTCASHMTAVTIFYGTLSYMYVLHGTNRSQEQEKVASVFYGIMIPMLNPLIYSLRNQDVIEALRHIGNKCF
Method in brief: (§1)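 Each entry records the cell line, G-protein, co-transfected protein and tags used. Methods varied with the source, often transient luciferase assays in mammalian cell lines. A receptor–molecule pair is called responsive (active) if the original authors judged its signal statistically different from baseline and non-responsive (inactive) otherwise.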

UniProt Q8VGD7 = target: T2, UniProt Q8VGD7
T2 sequence (whole entry): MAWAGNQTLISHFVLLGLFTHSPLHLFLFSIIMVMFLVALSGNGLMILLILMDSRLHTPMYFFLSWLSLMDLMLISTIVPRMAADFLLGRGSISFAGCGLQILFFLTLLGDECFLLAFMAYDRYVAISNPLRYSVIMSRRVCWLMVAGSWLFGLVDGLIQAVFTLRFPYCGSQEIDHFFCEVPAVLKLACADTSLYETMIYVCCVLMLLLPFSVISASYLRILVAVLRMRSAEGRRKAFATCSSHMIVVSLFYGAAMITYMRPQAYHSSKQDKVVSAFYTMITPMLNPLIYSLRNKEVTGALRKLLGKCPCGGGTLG
Method in brief: as §1

UniProt Q8VGH1 = target: T3, UniProt Q8VGH1
T3 sequence (whole entry): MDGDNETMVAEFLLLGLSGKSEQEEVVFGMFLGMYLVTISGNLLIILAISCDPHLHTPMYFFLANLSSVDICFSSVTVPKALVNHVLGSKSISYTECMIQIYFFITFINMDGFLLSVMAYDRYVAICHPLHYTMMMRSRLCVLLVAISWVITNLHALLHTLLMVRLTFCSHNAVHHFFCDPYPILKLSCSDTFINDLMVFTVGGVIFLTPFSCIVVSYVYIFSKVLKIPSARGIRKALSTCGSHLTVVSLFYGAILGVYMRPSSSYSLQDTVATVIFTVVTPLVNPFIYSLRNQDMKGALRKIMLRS
Method in brief: as §1

UniProt Q8VGJ1 = target: T4, UniProt Q8VGJ1
T4 sequence (whole entry): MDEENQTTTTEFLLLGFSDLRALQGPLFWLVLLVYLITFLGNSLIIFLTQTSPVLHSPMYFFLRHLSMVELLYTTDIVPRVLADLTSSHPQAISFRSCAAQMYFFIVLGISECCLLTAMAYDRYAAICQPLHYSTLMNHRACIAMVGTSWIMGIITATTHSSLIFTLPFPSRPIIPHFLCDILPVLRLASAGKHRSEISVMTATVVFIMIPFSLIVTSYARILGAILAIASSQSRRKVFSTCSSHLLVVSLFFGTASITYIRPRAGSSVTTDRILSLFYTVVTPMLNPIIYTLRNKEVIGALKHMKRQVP
Method in brief: as §1

UniProt Q8VGJ3 = target: T5, UniProt Q8VGJ3
T5 sequence (whole entry): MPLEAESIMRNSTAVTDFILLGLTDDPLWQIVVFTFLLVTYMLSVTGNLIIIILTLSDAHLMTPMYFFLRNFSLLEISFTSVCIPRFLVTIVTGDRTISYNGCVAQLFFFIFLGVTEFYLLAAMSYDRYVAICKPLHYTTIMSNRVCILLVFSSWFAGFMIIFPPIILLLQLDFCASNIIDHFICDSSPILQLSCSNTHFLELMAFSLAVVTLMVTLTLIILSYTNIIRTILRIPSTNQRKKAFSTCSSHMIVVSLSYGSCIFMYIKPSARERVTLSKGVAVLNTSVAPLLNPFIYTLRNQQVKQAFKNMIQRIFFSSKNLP
Method in brief: as §1

UniProt Q8VGJ5 = target: T6, UniProt Q8VGJ5
T6 sequence (whole entry): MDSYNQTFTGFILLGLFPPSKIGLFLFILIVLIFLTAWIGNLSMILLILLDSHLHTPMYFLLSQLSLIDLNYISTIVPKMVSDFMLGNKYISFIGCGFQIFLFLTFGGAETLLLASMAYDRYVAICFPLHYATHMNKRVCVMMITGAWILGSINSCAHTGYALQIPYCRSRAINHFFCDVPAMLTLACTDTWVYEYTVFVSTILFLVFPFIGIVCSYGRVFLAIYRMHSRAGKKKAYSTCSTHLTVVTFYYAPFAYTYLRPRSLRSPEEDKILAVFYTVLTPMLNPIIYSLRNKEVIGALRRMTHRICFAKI
Method in brief: as §1

UniProt Q8VGL0 = target: T7, UniProt Q8VGL0
T7 sequence (whole entry): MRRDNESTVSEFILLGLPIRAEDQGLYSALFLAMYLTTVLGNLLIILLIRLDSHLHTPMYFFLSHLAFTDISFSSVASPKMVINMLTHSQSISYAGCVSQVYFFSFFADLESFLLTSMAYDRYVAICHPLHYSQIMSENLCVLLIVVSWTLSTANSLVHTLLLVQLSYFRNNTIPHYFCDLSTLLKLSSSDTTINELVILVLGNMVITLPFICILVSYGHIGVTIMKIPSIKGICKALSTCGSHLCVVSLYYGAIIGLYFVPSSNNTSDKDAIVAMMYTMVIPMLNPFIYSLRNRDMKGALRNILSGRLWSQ
Method in brief: as §1

UniProt Q8VGL7 = target: T8, UniProt Q8VGL7
T8 sequence (whole entry): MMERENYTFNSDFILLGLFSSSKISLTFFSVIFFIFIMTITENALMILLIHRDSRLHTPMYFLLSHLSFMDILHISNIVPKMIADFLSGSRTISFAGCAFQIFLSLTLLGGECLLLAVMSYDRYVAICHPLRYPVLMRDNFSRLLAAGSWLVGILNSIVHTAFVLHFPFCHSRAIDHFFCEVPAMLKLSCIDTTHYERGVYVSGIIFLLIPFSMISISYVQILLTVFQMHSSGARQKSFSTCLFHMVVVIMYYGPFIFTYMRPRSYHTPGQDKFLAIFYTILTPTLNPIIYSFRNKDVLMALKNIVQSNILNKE
Method in brief: as §1

UniProt Q8VGM2 = target: T9, UniProt Q8VGM2
T9 sequence (whole entry): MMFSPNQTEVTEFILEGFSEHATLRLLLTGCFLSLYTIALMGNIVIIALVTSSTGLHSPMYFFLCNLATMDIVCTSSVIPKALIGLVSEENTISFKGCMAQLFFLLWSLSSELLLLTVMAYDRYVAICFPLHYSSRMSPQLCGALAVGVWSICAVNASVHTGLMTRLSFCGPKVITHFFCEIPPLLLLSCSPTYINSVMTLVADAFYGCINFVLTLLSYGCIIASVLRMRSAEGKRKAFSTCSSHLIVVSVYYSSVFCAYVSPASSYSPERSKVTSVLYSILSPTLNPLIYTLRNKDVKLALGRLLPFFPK
Method in brief: as §1

Measured: odorant receptor agonist call

CCCCCCCO
active: UniProt Q8VGC6 | UniProt Q8VGJ5
inactive: UniProt Q8VGD7 | UniProt Q8VGH1 | UniProt Q8VGJ1 | UniProt Q8VGJ3 | UniProt Q8VGL0 | UniProt Q8VGL7 | UniProt Q8VGM2

Source: the M2OR odorant receptor database
